Assays:
Conditions in all cases: Homo sapiens
MT4 [1] = assay: (§1) Concentration required for 50% protection of infected MT-4 cells from wtIIIB-HIV-1-induced cytopathogenicity was determined by the MTT method; assay type: functional, cell-based
Summary of the method: (§2)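 MT-4 cells (1 × 10⁴/well, RPMI 1640 with 10% FCS, 37 °C, 5% CO₂) were infected with HIV-1 IIIB (H9/IIIB supernatant) at an inoculum causing complete cytopathicity by day 4, across graded compound concentrations. Viability was read by MTT, with cytotoxicity run in parallel on mock-infected cells. Concentration giving 50% protection reported as the mean of three experiments.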

MT4 [2] = assay: Protection of infected MT-4 cells from wtIIIB-HIV-1-induced cytopathogenicity; assay type: functional, cell-based; summary of the method: as §2
C8166 [3] = assay: Concentration required to reduce the amount of p24 by 90% in C8166 cells infected with an efavirenz-resistant strain EFVR; assay type: functional
Summary of the method: (§3)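 C8166 cells (1 × 10⁴/well) with serial compound dilutions (200 mM DMSO stock diluted in medium), infected with K103R/V179D/P225H virus selected from IIIB by passage in C8166 cells with efavirenz up to 2 μM (stock 3.0 × 10⁵ CCID₅₀/mL); 37 °C incubation; p24 measured by immunoenzymatic kit; value = concentration giving 90% p24 reduction.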

MT4 [4] = assay: Compound concentration required to achieve 50% protection of infected MT-4 cells from K103N-Y181C strain was determined by the MTT method; assay type: functional, cell-based
Summary of the method: (§4)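 MT-4 cells (1 × 10⁴/well, RPMI 1640 + 10% FCS) exposed to serial compound dilutions (200 mM DMSO stock diluted in medium), infected with enough virus to give full cytopathicity by day 4; wt IIIB from H9/IIIB supernatant, Y181C and K103N–Y181C from NNRTI-selected passages.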

MT4 [5] = assay: Concentration required to achieve 50% protection of infected MT-4 cells from Y181C-HIV-1 strain; assay type: functional, cell-based; summary of the method: as §4
MT4 [6] = assay: Compound concentration required to achieve 50% protection of infected MT-4 cells from Y181C strain was determined by the MTT method; assay type: functional, cell-based; summary of the method: as §4
C8166 [7] = assay: Compound concentration required to reduce the amount of p24 by 90% in C8166 cells infected with an efavirenz-resistant strain EFVR carrying mutations K103R, V179D, and P225H; assay type: functional; summary of the method: as §3
MT4 [8] = assay: Concentration required to achieve 50% protection of infected MT-4 cells from K103N-Y181C; assay type: functional, cell-based; summary of the method: as §4
C8166 [9] = assay: Concentration required to reduce the amount of p24 by 90% in wtIIIB-HIV-1-infected C8166 cells; assay type: functional
Summary of the method: (§5)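 Acute infection of C8166 cells (1 × 10⁴/well, RPMI 1640 with 10% FCS, 37 °C, 5% CO₂) by HIV-1 IIIB from persistently infected H9/IIIB supernatant, with a virus inoculum sized to cause complete cytopathicity at day 4, in the presence of serially diluted compound (DMSO stock diluted in medium). p24 antigen was measured by immunoenzymatic kit. Concentration giving 90% reduction of p24 reported.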

C8166 [10] = assay: Compound concentration required to reduce the amount of p24 by 90% in wtIIIBinfected C8166 cells; assay type: functional; summary of the method: as §5
MT4 [11] = assay: as §1; assay type: functional, cell-based; summary of the method: as §4; remark: listed apart in the source

SMILES	EC50 (MT4 [2]) [nM]	other results
O=[N+]([O-])c1ccc(Cl)c(S(=O)(=O)n2ccc3ccccc32)c1	–	EC50 (MT4 [1]): 6030 nM
O=Cc1cc2cc(Cl)ccc2n1S(=O)(=O)c1ccccc1	> 75000	–
CCOC(=O)C(=O)c1cc2ccccc2n1S(=O)(=O)c1cc(Cl)ccc1N	1800	–
NNC(=O)C(=O)c1cc2ccccc2n1S(=O)(=O)c1ccccc1	> 200000	–
NC(=O)c1c(C=O)n(S(=O)(=O)c2ccccc2)c2ccc(Cl)cc12	≥ 200000	–
CCOC(=O)C(=O)c1cc2cc(Cl)ccc2n1S(=O)(=O)c1ccc(C)cc1	> 200000	–
CCOC(=O)C(=O)c1cc2ccccc2n1S(=O)(=O)c1ccc(Cl)cc1	> 100000	–
CCOC(=O)c1c(C=O)n(S(=O)(=O)c2ccccc2)c2ccccc12	> 32000	–
Cc1cc(C)cc(S(=O)(=O)c2c(C(=O)NNCCO)[nH]c3ccc(Cl)cc23)c1	1	EC90 (C8166 [3]): 200 nM; EC50 (MT4 [4]): 10000 nM; EC50 (MT4 [5]): 30 nM; EC50 (MT4 [6]): 30 nM; EC90 (C8166 [7]): 200 nM; EC50 (MT4 [8]): 10000 nM; EC90 (C8166 [9]): 6 nM; EC90 (C8166 [10]): 6 nM; EC50 (MT4 [1]): 1 nM; EC50 (MT4 [11]): 1 nM
CCOC(=O)c1c(C=O)n(S(=O)(=O)c2ccccc2)c2ccc(Cl)cc12	> 42000	–
CCOC(=O)C(=O)c1cc2cc(Cl)ccc2n1S(=O)(=O)c1cc(Cl)ccc1N	8300	–
CC(C)OC(=O)c1c(C=O)n(S(=O)(=O)c2ccccc2)c2ccccc12	> 54000	–
Cc1ccc(Sc2c(C(=O)NNCCO)[nH]c3ccc(Cl)cc23)c(C)c1	–	EC50 (MT4 [1]): 2290 nM
NC(=O)C(=O)c1cc2ccccc2n1S(=O)(=O)c1ccccc1	15000	–
O=C(NCCO)c1[nH]c2ccc(Cl)cc2c1Sc1ccccc1	–	EC50 (MT4 [1]): 129 nM
Cc1cccc(S(=O)(=O)c2c(C(=O)NNCCO)[nH]c3ccc(Cl)cc23)c1	–	EC50 (MT4 [1]): 10 nM
NC(=O)c1[nH]c2ccc(Cl)cc2c1S(=O)(=O)c1ccc(Cl)cc1	11	–
NC(=O)c1[nH]c2ccc(Cl)cc2c1Sc1ccccc1	20	–
Cc1cc(C)cc(S(=O)(=O)c2c(C(N)=O)[nH]c3ccc(C(C)O)cc23)c1 (stereo unspecified)	25	–
NNC(=O)c1[nH]c2ccc(Cl)cc2c1S(=O)(=O)c1cc(Cl)ccc1N	300	–
NC(=O)c1[nH]c2ccccc2c1S(=O)(=O)c1cc(Cl)ccc1N	300	–

SMILES	EC50 (MT4 [2]) [nM]	other results
CCOC(=O)c1[nH]c2ccccc2c1S(=O)(=O)c1cc(Cl)ccc1N	2500	–
NC(=O)c1[nH]c2ccc(Cl)cc2c1Sc1cc(Cl)ccc1N	1600	–
NC(=O)c1[nH]c2ccc(Cl)cc2c1S(=O)(=O)c1cc(Cl)ccc1N	40	–
Cc1cc(C)cc(Sc2c(C(N)=O)[nH]c3ccc(Cl)cc23)c1	6	–
CCOC(=O)c1[nH]c2ccccc2c1S(=O)(=O)c1ccccc1	3700	–
NC(=O)c1[nH]c2ccccc2c1Sc1ccccc1	1400	–
CCOC(=O)c1[nH]c2ccccc2c1Sc1ccccc1	1400	–
NNC(=O)c1[nH]c2ccc(Cl)cc2c1Sc1cc(Cl)ccc1N	> 13000	–
CCOC(=O)c1[nH]c2ccccc2c1Sc1cc(Cl)ccc1N	≥ 200000	–
NC(=O)c1[nH]c2ccc(Cl)cc2c1Sc1ccc(Cl)cc1	3100	–
CC(C)c1ccc(S(=O)(=O)c2c(C(N)=O)[nH]c3ccc(Cl)cc23)cc1	80	–
Cc1ccc(S(=O)(=O)c2c(C(N)=O)[nH]c3ccc(Cl)cc23)c(C)c1	4	–
Nc1cc(Cl)ccc1S(=O)(=O)n1ccc2ccccc21	–	EC50 (MT4 [1]): 74100 nM
O=[N+]([O-])c1ccc(Cl)cc1S(=O)(=O)n1ccc2ccccc21	–	EC50 (MT4 [1]): 3980 nM
O=[N+]([O-])c1cc(Cl)ccc1S(=O)(=O)n1ccc2ccccc21	–	EC50 (MT4 [1]): 15800 nM
CCOC(=O)C(=O)c1cc2cc(Cl)ccc2n1S(=O)(=O)c1ccccc1	> 200000	–
NC(=O)C(=O)c1cc2cc(Cl)ccc2n1S(=O)(=O)c1ccccc1	66600	–
CCOC(=O)C(=O)c1cc2ccccc2n1S(=O)(=O)c1ccccc1[N+](=O)[O-]	1800	–
O=Cc1cc2ccccc2n1S(=O)(=O)c1ccccc1	> 150000	–
Cc1cc(C)cc(S(=O)(=O)c2c(C(=O)NCCO)[nH]c3ccc(Cl)cc23)c1	1	EC90 (C8166 [3]): 100 nM; EC50 (MT4 [4]): 500 nM; EC50 (MT4 [5]): 10 nM; EC50 (MT4 [6]): 10 nM; EC90 (C8166 [7]): 100 nM; EC50 (MT4 [8]): 500 nM; EC90 (C8166 [9]): 5 nM; EC90 (C8166 [10]): 5 nM; EC50 (MT4 [1]): 1 nM; EC50 (MT4 [11]): 1 nM
